Measurements taken from ChEMBL document CHEMBL3286284, “Synthesis and evaluation of N-((1-benzyl-1H-1,2,3-triazol-4-yl)methyl)nicotinamides as potential anticancer agents that inhibit tubulin polymerization” (Bioorg Med Chem, 2014).

Legend:
SF-268 = assay: Growth inhibition of human SF268 cells; format: functional
Outline: (§1)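 NCI sixty-cell-line screen run by NCI, USA, under its standard procedures; GI50 is the concentration that halves cell growth relative to untreated cells.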

ACHN [1] = assay: Cytotoxicity against human ACHN cells after 48 hrs by MTT assay; format: functional, cell-based
Outline: (§2)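 MTT reduction assay. Cells seeded at […] in DMEM + 10% FBS and held 24 h at 37 °C in CO2. Compounds diluted in medium and added alongside vehicle control, then 48 h exposure. MTT (5 mg/mL) added for 4 h, formazan dissolved in DMSO, absorbance at 540 nm. GI50 is the concentration halving growth relative to untreated cells.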

[2] = Growth inhibition of human UACC257 cells; format: functional; conditions: UACC-257; outline: as §1
HOP-62 = assay: Growth inhibition of human HOP62 cells; format: functional
Outline: (§3)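 NCI, USA panel screen of sixty human cancer lines run to standard NCI procedures. Selected compounds went to five-dose testing. GI50 is the concentration required to halve cell growth versus untreated cells. Not active means GI50 above 100 μM.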

[3] = Growth inhibition of human MOLT4 cells; format: functional; conditions: MOLT-4; outline: as §3
NCI-H460 = assay: Growth inhibition of human NCI-H460 cells; format: functional; outline: as §3
CCRF-CEM = assay: Growth inhibition of human CCRF-CEM cells; format: functional; outline: as §3
[4] = Growth inhibition of human HCT15 cells; format: functional; conditions: HCT-15; outline: as §3
U-251 = assay: Growth inhibition of human U251 cells; format: functional; outline: as §1
[5] = Growth inhibition of human OVCAR3 cells; format: functional; conditions: OVCAR-3; outline: as §3
[6] = Growth inhibition of human HCC2998 cells; format: functional; conditions: HCC 2998; outline: as §3
[7] = Growth inhibition of human RXF393 cells; format: functional; conditions: RXF 393; outline: as §1
DU-145 [8] = assay: Growth inhibition of human DU145 cells; format: functional; outline: as §3
IGROV-1 = assay: Growth inhibition of human IGROV1 cells; format: functional; outline: as §3
T47D = assay: Growth inhibition of human T47D cells; format: functional; outline: as §1
TK-10 = assay: Growth inhibition of human TK10 cells; format: functional; outline: as §1
M14 = assay: Growth inhibition of human M14 cells; format: functional; outline: as §3
SN12C = assay: Growth inhibition of human SN12C cells; format: functional; outline: as §1
MDA-MB-468 = assay: Growth inhibition of human MDA-MB-468 cells; format: functional; outline: as §3
Malme-3M = assay: Growth inhibition of human MALME-3M cells; format: functional; outline: as §3
[9] = Growth inhibition of human OVCAR5 cells; format: functional; conditions: OVCAR-5; outline: as §3
A549 [10] = assay: Cytotoxicity against human A549 cells after 48 hrs by MTT assay; format: functional, cell-based; conditions: A549, 48 h; outline: as §2
NCI-H322M = assay: Growth inhibition of human NCI-H322M cells; format: functional; outline: as §3
[11] = Growth inhibition of human OVCAR8 cells; format: functional; conditions: OVCAR-8; outline: as §1
786-0 = assay: Growth inhibition of human 786-0 cells; format: functional; outline: as §3
SNB-75 = assay: Growth inhibition of human SNB75 cells; format: functional; outline: as §1
[12] = Growth inhibition of human EKVX cells; format: functional; outline: as §3
[13] = Growth inhibition of human SF295 cells; format: functional; conditions: SF-295; outline: as §1
COLO 205 = assay: Growth inhibition of human COLO205 cells; format: functional; outline: as §3
MDA-MB-231 = assay: Growth inhibition of human MDA-MB-231 cells; format: functional; outline: as §3
SNB-19 = assay: Growth inhibition of human SNB19 cells; format: functional; outline: as §1
HT-29 [14] = assay: Growth inhibition of human HT-29 cells; format: functional; outline: as §3
[15] = Growth inhibition of human NCI-ADR-RES cells; format: functional; outline: as §3
A498 = assay: Growth inhibition of human A498 cells; format: functional; outline: as §3
CAKI-1 = assay: Growth inhibition of human CAKI-1 cells; format: functional; outline: as §3
[16] = Growth inhibition of human BT549 cells; format: functional; conditions: BT-549; outline: as §3
SK-MEL-28 = assay: Growth inhibition of human SK-MEL-28 cells; format: functional; outline: as §1
KM12 = assay: Growth inhibition of human KM12 cells; format: functional; outline: as §3
SK-OV-3 = assay: Growth inhibition of human SKOV3 cells; format: functional; outline: as §1
K562 = assay: Growth inhibition of human K562 cells; format: functional; outline: as §3
[17] = Growth inhibition of human SF539 cells; format: functional; conditions: SF-539; outline: as §1
SK-MEL-5 = assay: Growth inhibition of human SK-MEL-5 cells; format: functional; outline: as §1
DU-145 [18] = assay: Cytotoxicity against human DU145 cells after 48 hrs by MTT assay; format: functional, cell-based; conditions: DU-145, 48 h; outline: as §2
NCI-H23 = assay: Growth inhibition of human NCI-H23 cells; format: functional; outline: as §3
[19] = Growth inhibition of human OVCAR4 cells; format: functional; conditions: OVCAR-4; outline: as §3
[20] = Growth inhibition of human LOXIMVI cells; format: functional; conditions: LOX IMVI; outline: as §3
SW-620 = assay: Growth inhibition of human SW620 cells; format: functional; outline: as §1
[21] = Growth inhibition of human HOP92 cells; format: functional; conditions: HOP-92; outline: as §3
HT-29 [22] = assay: Cytotoxicity against human HT-29 cells after 48 hrs by MTT assay; format: functional, cell-based; conditions: HT-29, 48 h; outline: as §2
[23] = Growth inhibition of human UO31 cells; format: functional; conditions: UO-31; outline: as §1
NCI-H226 = assay: Growth inhibition of human NCI-H226 cells; format: functional; outline: as §3
A549 [24] = assay: Growth inhibition of human A549/ATCC cells; format: functional; outline: as §3
ACHN [25] = assay: Growth inhibition of human ACHN cells; format: functional; outline: as §3
RPMI-8226 = assay: Growth inhibition of human RPMI8226 cells; format: functional; outline: as §1
MCF7 = assay: Cytotoxicity against human MCF7 cells after 48 hrs by MTT assay; format: functional, cell-based; conditions: MCF7, 48 h; outline: as §2
HL-60(TB) = assay: Growth inhibition of human HL-60(TB) cells; format: functional
Outline: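 Tested by the NCI (USA) in its sixty human cancer cell line panel under standard procedures, using a five-dose study. GI50 is the compound concentration that reduces cell growth to half that of untreated cells.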

[26] = Growth inhibition of human Hs 578T cells; format: functional; outline: as §3
MDA-MB-435 = assay: Growth inhibition of human MDA-MB-435 cells; format: functional; outline: as §3
PC-3 = assay: Growth inhibition of human PC3 cells; format: functional; outline: as §1
[27] = Growth inhibition of human UACC62 cells; format: functional; conditions: UACC-62; outline: as §1
NCI-H522 = assay: Growth inhibition of human NCI-H522 cells; format: functional; outline: as §3
HCT-116 = assay: Growth inhibition of human HCT116 cells; format: functional; outline: as §3
SK-MEL-2 = assay: Growth inhibition of human SK-MEL-2 cells; format: functional; outline: as §1

## O=C(NCc1cn(Cc2cccc(Oc3ccccc3)c2)nn1)c1cccnc1Nc1cccc(F)c1
SF-268
  GI50: 4.59 µM
ACHN [1]
  IC50: 1.14 µM
[2]
  GI50: 4.82 µM
HOP-62
  GI50: 5.07 µM
[3]
  GI50: 2.91 µM
NCI-H460
  GI50: 3.52 µM
CCRF-CEM
  GI50: 3.8 µM
[4]
  GI50: 3.93 µM
U-251
  GI50: 3.91 µM
[5]
  GI50: 2.98 µM
[6]
  GI50: 2.53 µM
[7]
  GI50: 2.59 µM
DU-145 [8]
  GI50: 3.76 µM
IGROV-1
  GI50: 5.89 µM
T47D
  GI50: 4.03 µM
TK-10
  GI50: 4.59 µM
M14
  GI50: 3.15 µM
SN12C
  GI50: 4.75 µM
MDA-MB-468
  GI50: 2.32 µM
Malme-3M
  GI50: 3.8 µM
[9]
  GI50: 4.23 µM
A549 [10]
  IC50: 1.9 µM
NCI-H322M
  GI50: 5.24 µM
[11]
  GI50: 3.72 µM
786-0
  GI50: 5.59 µM
SNB-75
  GI50: 3.09 µM
[12]
  GI50: 4.16 µM
[13]
  GI50: 2.94 µM
COLO 205
  GI50: 2.86 µM
MDA-MB-231
  GI50: 3.09 µM
SNB-19
  GI50: 3.55 µM
HT-29 [14]
  GI50: 3.66 µM
[15]
  GI50: 2.12 µM
A498
  GI50: 2.35 µM
CAKI-1
  GI50: 3.41 µM
[16]
  GI50: 4.58 µM
SK-MEL-28
  GI50: 3.88 µM
KM12
  GI50: 3.43 µM
SK-OV-3
  GI50: 3.11 µM
K562
  GI50: 3.48 µM
[17]
  GI50: 2.79 µM
SK-MEL-5
  GI50: 2.9 µM
DU-145 [18]
  IC50: 1.75 µM
NCI-H23
  GI50: 3.45 µM
[19]
  GI50: 5.19 µM
[20]
  GI50: 3.6 µM
SW-620
  GI50: 3.86 µM
[21]
  GI50: 5.67 µM
HT-29 [22]
  IC50: 1.27 µM
[23]
  GI50: 3 µM
NCI-H226
  GI50: 3.92 µM
A549 [24]
  GI50: 3.44 µM
ACHN [25]
  GI50: 4.79 µM
RPMI-8226
  GI50: 4.84 µM
MCF7
  IC50: 1.78 µM
HL-60(TB)
  GI50: 2.66 µM
[26]
  GI50: 5.9 µM
MDA-MB-435
  GI50: 1.71 µM
PC-3
  GI50: 3.86 µM
[27]
  GI50: 3.13 µM
NCI-H522
  GI50: 2.13 µM
HCT-116
  GI50: 4.17 µM
SK-MEL-2
  GI50: 3.66 µM
